Source: paper PMC9890135 (Molecular Cancer Therapeutics, 2022)

Assays:
[1] = test system: panel of 405 protein kinases; assay: KinaseProfiler 33P radiometric kinase assay, panel; format: biochemical
Summary of the method: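 Radiometric 33P-phosphoryl transfer assay measuring catalytic activity of recombinant active kinase domains across the profiling panel.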

[2] = target: T1, AXL (Homo sapiens, UniProt P30530); assay: Inhibition of receptor phosphorylation, ELISA, A-172 cells/GAS6; format: cell-based
T1 sequence (P30530 26-894): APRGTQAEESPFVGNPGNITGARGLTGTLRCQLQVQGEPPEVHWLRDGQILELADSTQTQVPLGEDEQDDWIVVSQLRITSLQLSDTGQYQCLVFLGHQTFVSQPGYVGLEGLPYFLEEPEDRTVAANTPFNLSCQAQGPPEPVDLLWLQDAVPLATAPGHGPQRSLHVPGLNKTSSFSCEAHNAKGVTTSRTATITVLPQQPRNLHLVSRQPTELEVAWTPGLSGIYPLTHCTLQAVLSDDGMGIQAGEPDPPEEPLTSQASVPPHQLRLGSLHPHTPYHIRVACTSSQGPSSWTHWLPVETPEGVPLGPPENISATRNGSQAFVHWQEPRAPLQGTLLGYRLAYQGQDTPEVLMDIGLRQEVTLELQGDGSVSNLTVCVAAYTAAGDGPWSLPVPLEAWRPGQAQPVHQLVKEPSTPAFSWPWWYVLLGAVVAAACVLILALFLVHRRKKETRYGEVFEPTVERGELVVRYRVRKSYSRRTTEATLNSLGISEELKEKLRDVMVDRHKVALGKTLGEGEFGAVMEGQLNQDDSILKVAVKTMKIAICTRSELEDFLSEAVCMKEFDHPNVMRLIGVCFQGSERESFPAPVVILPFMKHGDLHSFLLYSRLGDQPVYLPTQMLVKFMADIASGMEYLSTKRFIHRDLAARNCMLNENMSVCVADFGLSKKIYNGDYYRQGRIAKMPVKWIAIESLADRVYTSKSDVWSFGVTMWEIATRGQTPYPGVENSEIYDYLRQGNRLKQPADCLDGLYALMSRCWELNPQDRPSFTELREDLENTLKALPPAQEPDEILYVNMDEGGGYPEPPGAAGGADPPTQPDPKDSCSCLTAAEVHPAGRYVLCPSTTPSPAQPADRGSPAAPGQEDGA

[3] = target: T2, TYRO3 (Homo sapiens, UniProt Q06418); assay: Inhibition of receptor phosphorylation, ELISA, TYRO3-transfected 293A cells; format: cell-based
T2 sequence (Q06418 41-890): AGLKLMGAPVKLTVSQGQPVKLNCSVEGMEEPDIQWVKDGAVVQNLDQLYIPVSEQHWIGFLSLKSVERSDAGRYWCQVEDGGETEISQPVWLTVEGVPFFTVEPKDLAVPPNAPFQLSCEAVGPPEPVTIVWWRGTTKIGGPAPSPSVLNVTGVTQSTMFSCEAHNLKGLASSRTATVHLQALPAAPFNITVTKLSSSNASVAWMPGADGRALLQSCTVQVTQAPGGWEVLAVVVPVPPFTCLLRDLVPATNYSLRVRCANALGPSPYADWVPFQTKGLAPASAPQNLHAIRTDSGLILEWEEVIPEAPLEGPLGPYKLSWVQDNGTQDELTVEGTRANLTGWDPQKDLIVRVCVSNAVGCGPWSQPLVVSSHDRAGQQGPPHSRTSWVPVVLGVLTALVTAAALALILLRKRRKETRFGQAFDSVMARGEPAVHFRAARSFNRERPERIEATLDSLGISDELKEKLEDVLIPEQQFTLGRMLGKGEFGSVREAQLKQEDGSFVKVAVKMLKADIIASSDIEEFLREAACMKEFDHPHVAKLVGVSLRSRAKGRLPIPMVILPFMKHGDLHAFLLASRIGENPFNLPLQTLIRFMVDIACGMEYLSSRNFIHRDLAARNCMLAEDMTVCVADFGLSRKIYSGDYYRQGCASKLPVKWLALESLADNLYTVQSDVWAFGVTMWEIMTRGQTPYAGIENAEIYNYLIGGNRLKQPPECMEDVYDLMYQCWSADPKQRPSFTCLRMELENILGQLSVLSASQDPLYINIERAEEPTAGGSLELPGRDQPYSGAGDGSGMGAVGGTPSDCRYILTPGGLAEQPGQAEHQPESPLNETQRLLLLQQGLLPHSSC
Summary of the method: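 293A cells transfected with TYRO3 were serum-starved 3–24 h, then incubated 1 h in serum-free medium with serially diluted test compound. Receptor phosphorylation quantified by ELISA to derive IC50.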

[4] = test system: CT26 tumors; assay: CT26 syngeneic colorectal cancer survival model; format: in vivo, mice; conditions: XL092 30 mg/kg orally once a day, anti-PD-1 10 mg/kg every 3–4 days i.p.
Summary of the method: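 CT26 syngeneic mice randomised at ~90 mm3. Treatment: oral test compound 30 mg/kg once daily for 34 days, with or without anti-PD-1 antibody (10 mg/kg i.p. every 3–4 days for 5 weeks, diluted in sterile PBS), or vehicle. Animals sacrificed at tumour volume 2,500 mm3; survival analysed by Kaplan–Meier.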

[5] = rats; cited from earlier work
[6] = test system: MDA-MB-231 tumors; assay: MDA-MB-231 xenograft tumor growth; format: in vivo, mice; conditions: 14 days, oral
Summary of the method: (§1)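 Human tumour cells inoculated into the rear flank. Mice randomised at mean volumes of ~200 mm3 (Hs 746T), ~120 mm3 (MDA-MB-231), ~100 mm3 (NCI-H441) or ~90 mm3 (SNU-5). Oral gavage once daily with test compound or vehicle. Tumour volume and body weight measured at least twice weekly. […], using mean volumes at extraction and dosing start.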

[7] = target: MET (Homo sapiens, UniProt P08581, DEL964-1010); assay: Inhibition of receptor phosphorylation, ELISA, Hs 746T cells; format: cell-based
[8] = target: MET (Homo sapiens, UniProt P08581); assay: Inhibition of receptor phosphorylation, ELISA, PC-3 cells/HGF; format: cell-based
[9] = target: T1, AXL; assay: AXL phosphorylation in Hs 746T tumors in vivo; set-up: species or system mice
Summary of the method: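 Hs 746T xenograft mice received single oral doses (30 or 100 mg/kg) or vehicle, n = 6/group. […] Tumour pAXL/AXL ratio reported as mean ± SEM, Mann–Whitney U test. Duration study: 100 mg/kg group sampled every 12 h up to 48 h.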

[10] = test system: NCI-H441 tumors; assay: NCI-H441 xenograft tumor growth; format: in vivo, mice; conditions: 21 days, oral
Summary of the method: as §1

CNC(=O)c1cc2c(Oc3ccc(NC(=O)C4(C(=O)Nc5ccc(F)cc5)CC4)cc3)ccnc2cc1OC [XL092]
activity against serine or threonine kinases ([1]; kinase profiling): No activity | inhibition of additional RTKs and TKs ([1]; single concentration of 1 μmol/L, panel of 405 protein kinases): ≥ 70% | IC50 [2]: 3.89 ± 1.61 nM | IC50 [3]: 306 ± 1.37 nM | survival to the end of the 34-day dosing regimen [4]: 20% | half-life [5]: approximately 7 hours | Tumor growth inhibition ([6]; 3 mg/kg/day): 73.6% | Tumor growth inhibition ([6]; 10 mg/kg/day): 78.6% | IC50 [7]: 25.4 ± 1.32 nM | IC50 [8]: 11.9 ± 1.55 nM | duration of inhibition of AXL phosphorylation ([9]; Hs 746T model, single dose of 100 mg/kg): approximately 24 hours | tumor AXL phosphorylation relative to vehicle ([9]; Hs 746T xenograft, single oral doses 30 or 100 mg/kg, P < 0.01): significant decrease | Tumor growth inhibition ([10]; 1 mg/kg/day): 68.3% | Tumor regression (%) ([10]; 3 mg/kg/day): 5.6% | Tumor regression (%) ([10]; 10 mg/kg/day): 67.7% | Tumor regression (%) ([10]; 30 mg/kg/day): 72.1% | Tumor regression (%) ([10]; 60 mg/kg/day): 86.1%
